Values belong to the molecule of their own block, whether it stands above or below them. Activity calls are given as the source filed them. The calls are words filed in the database; no cut-off is given here.
Key:
[1] = target: T1, Aldo-keto reductase family 1 member B1 (Bos taurus, UniProt P16116); test: In vitro inhibition of aldose reductase activity in a partially purified bovine lens preparation at 4*10e-8 M; NS=Not significant
Outline: (§1)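 Partially purified bovine lens aldose reductase (ammonium sulfate fractionation). NADPH oxidation read at 340 nm, 37 °C, in 30 mM sodium phosphate pH 6.2, 0.2 M LiSO4, […], 1% DMSO. Enzyme was preincubated with inhibitor for 5 min, then the reaction was started with 5 mM DL-glyceraldehyde. Duplicates; IC50 from linear regression of log concentration vs percent inhibition.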

[2] = target: T1, Aldo-keto reductase family 1 member B1; test: Compound was evaluated In vitro for inhibition of aldose reductase activity in a partially purified bovine lens preparation at 10e-7 M; NS=Not significant; outline: as §1
[3] = target: T1, Aldo-keto reductase family 1 member B1; test: In vitro inhibition of aldose reductase activity in a partially purified bovine lens preparation
Rattus norvegicus [4] = species: Rattus norvegicus; test: Percentage Inhibition of galactitol accumulation in the sciatic nerve of rats
[5] = Half-life In vitro; assay type: ADME
Rattus norvegicus [6] = test: Percentage Inhibition of galactitol accumulation in the sciatic nerve of rats fed with the dose of 25.6 mg/kg/day; assay type: functional
Outline: (§2)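 Male Sprague-Dawley rats (70-90 g), six per group, fed 20% galactose chow with compound in the diet for 4 days; glucose-fed controls. After a 3-h fast, lens or sciatic nerve galactitol was measured as nmol/mg wet weight. Percent inhibition vs galactose-fed controls, mean ± SEM; ANOVA with Dunnett's test.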

Rattus norvegicus [7] = species: Rattus norvegicus; test: Dose at which the tissue level of polyol accumulation was reduced by 50% was evaluated for 4 days in sciatic nerve; assay type: functional; conditions: 96 h
Outline: (§3)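 Male Sprague-Dawley rats (70-90 g, six per group) fed chow with 20% galactose and compound in the diet for 4 or 14 days. After a 3-h fast, lens and sciatic nerve were removed and frozen, and galactitol was quantitated in nmol/mg wet weight. ED50 from nonlinear regression of log dose vs tissue polyol.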

Rattus norvegicus [8] = species: Rattus norvegicus; test: Dose at which the tissue level of polyol accumulation was reduced by 50% was evaluated for 14 days in sciatic nerve; assay type: functional; outline: as §3
[9] = Compound was evaluated In vitro for inhibition of aldose reductase activity by 50% in rat RBC
Outline: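 Rat (or dog) red blood cells from fasted male Sprague-Dawley rats (150-170 g, EDTA, aortic arch) or pooled beagle blood; 1 mL packed cells in 2 mL HBSS with 10 mM galactose plus inhibitor 1 to 5×10^-8 M, 3 h, 95% air/5% CO2, shaken. Erythrocyte galactitol measured; IC50 mean ± SD of three to six replicate experiments.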

Rattus norvegicus [10] = species: Rattus norvegicus; test: Dose at which the tissue level of polyol accumulation was reduced by 50% was evaluated for 4 days in lens; assay type: functional; conditions: Lens of camera-type eye, 96 h; outline: as §3
Rattus norvegicus [11] = species: Rattus norvegicus; test: Dose at which the tissue level of polyol accumulation was reduced by 50% was evaluated for 12 days in sciatic nerve; assay type: functional; conditions: 288 h
Rattus norvegicus [12] = species: Rattus norvegicus; test: Dose at which the tissue level of polyol accumulation was reduced by 50% was evaluated for 12 days in lens; assay type: functional; conditions: Lens of camera-type eye, 288 h
Rattus norvegicus [13] = species: Rattus norvegicus; test: Dose at which the tissue level of polyol accumulation was reduced by 50% was evaluated for 14 days in RBC; assay type: functional; conditions: 336 h
Outline: (§4)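 Male Sprague-Dawley rats (200-250 g, 12 per group) made diabetic with streptozocin 60 mg/kg iv in cold 0.03 M citrate pH 4.5; plasma glucose kept between 300 and 550 mg/dl. Compound was suspended in 2% Tween 80/saline and gavaged daily for 14 days. On day 15, RBC, lens and sciatic nerve polyol was measured. ED50 by nonlinear regression of log dose.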

Rattus norvegicus [14] = test: Percentage Inhibition of galactitol accumulation in the lens of rats fed with the dose of 0.9 mg/kg/day; assay type: functional; conditions: Lens of camera-type eye; outline: as §2
[15] = target: Aldo-keto reductase family 1 member B1 (Bos taurus) (UniProt P16116); test: Inhibition of aldose reductase activity in a partially purified bovine lens preparation at 10e-7 M; outline: as §1
Rattus norvegicus [16] = test: Percentage Inhibition of galactitol accumulation in the sciatic nerve of rats fed with the dose of 0.9 mg/kg/day; assay type: functional; outline: as §2
[17] = target: Aldo-keto reductase family 1 member B1 (Bos taurus) (UniProt P16116); test: Inhibition of aldose reductase activity in a partially purified bovine lens preparation at 4*10e-8 M; outline: as §1
Rattus norvegicus [18] = test: Percentage Inhibition of galactitol accumulation in the lens of rats fed with the dose of 1.1 mg/kg/day; assay type: functional; conditions: Lens of camera-type eye; outline: as §2
Rattus norvegicus [19] = test: Percentage Inhibition of galactitol accumulation in the sciatic nerve of rats fed with the dose of 0.5 mg/kg/day; assay type: functional; outline: as §2
Rattus norvegicus [20] = test: Percentage Inhibition of galactitol accumulation in the lens of rats fed with the dose of 3.0 mg/kg/day; assay type: functional; conditions: Lens of camera-type eye; outline: as §2
[21] = Log P value by using Octanol / pH 7.4 buffer; assay type: physicochemical
Outline: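 Partition measured between octanol and pH 7.4 buffer.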

Rattus norvegicus [22] = test: Percentage Inhibition of galactitol accumulation in the sciatic nerve of rats fed with the dose of 1.1 mg/kg/day (values are mean of six animals, p<0.01); assay type: functional; outline: as §2
Rattus norvegicus [23] = test: Percentage Inhibition of galactitol accumulation in the sciatic nerve of rats fed with the dose of 0.8 mg/kg/day; assay type: functional; outline: as §2
Rattus norvegicus [24] = test: Percentage Inhibition of galactitol accumulation in the lens of rats fed with the dose of 0.8 mg/kg/day; NS=Not significant; assay type: functional, organism-based; conditions: Lens of camera-type eye; outline: as §2
Rattus norvegicus [25] = species: Rattus norvegicus; test: Dose at which the tissue level of polyol accumulation was reduced by 50% was evaluated for galactosemic rat in lens; assay type: functional; conditions: Lens of camera-type eye; outline: as §3
Rattus norvegicus [26] = species: Rattus norvegicus; test: Dose at which the tissue level of polyol accumulation was reduced by 50% was evaluated for galactosemic rat in sciatic nerve; assay type: functional; outline: as §3
Rattus norvegicus [27] = species: Rattus norvegicus; test: Dose at which the tissue level of polyol accumulation was reduced by 50% was evaluated for STZ diabetic rat in sciatic nerve; assay type: functional; outline: as §4
Rattus norvegicus [28] = test: Percentage Inhibition of galactitol accumulation in the sciatic nerve of rats fed with the dose of 4.0 mg/kg/day; assay type: functional; conditions: read-out: Inhibition; outline: as §2
Rattus norvegicus [29] = test: Percentage Inhibition of galactitol accumulation in the lens of rats fed with the dose of 4.0 mg/kg/day; NS=Not significant; assay type: functional, organism-based; conditions: Lens of camera-type eye; outline: as §2
Rattus norvegicus [30] = test: Percentage Inhibition of galactitol accumulation in the lens of rats fed with the dose of 0.6 mg/kg/day; NS=no significant; assay type: functional, organism-based; conditions: Lens of camera-type eye; outline: as §2
Rattus norvegicus [31] = test: Percentage Inhibition of galactitol accumulation in the sciatic nerve of rats fed with the dose of 0.6 mg/kg/day; assay type: functional; outline: as §2
Rattus norvegicus [32] = test: Percentage Inhibition of galactitol accumulation in the sciatic nerve of rats fed with the dose of 1.0 mg/kg/day; assay type: functional; outline: as §2
Rattus norvegicus [33] = test: Percentage Inhibition of galactitol accumulation in the sciatic nerve of rats fed with the dose of 3.0 mg/kg/day (values are mean of six animals); assay type: functional; outline: as §2
Rattus norvegicus [34] = test: Percentage Inhibition of galactitol accumulation in the lens of rats fed with the dose of 1.0 mg/kg/day; assay type: functional; conditions: Lens of camera-type eye; outline: as §2
Rattus norvegicus [35] = test: Percentage Inhibition of galactitol accumulation in the lens of rats fed with the dose of 1.0 mg/kg/day; NS=Not significant; assay type: functional, organism-based; conditions: Lens of camera-type eye; outline: as §2
Rattus norvegicus [36] = test: Percentage Inhibition of galactitol accumulation in the sciatic nerve of rats fed with the dose of 3.0 mg/kg/day; assay type: functional; outline: as §2
Rattus norvegicus [37] = test: Percentage Inhibition of galactitol accumulation in the sciatic nerve of rats fed with the dose of 1.1 mg/kg/day; assay type: functional; outline: as §2
Rattus norvegicus [38] = test: Percentage Inhibition of galactitol accumulation in the lens of rats fed with the dose of 3.0 mg/kg/day; NS=Not significant; assay type: functional, organism-based; conditions: Lens of camera-type eye; outline: as §2
Rattus norvegicus [39] = test: Percentage Inhibition of galactitol accumulation in the sciatic nerve of rats fed with the dose of 1.0 mg/kg/day (values are mean of six animals); assay type: functional; outline: as §2
Rattus norvegicus [40] = test: Percentage Inhibition of galactitol accumulation in the sciatic nerve of rats fed with the dose of 1.1 mg/kg/day (values are mean of six animals); assay type: functional; outline: as §2
[41] = Rattus norvegicus, Sciatic nerve, 336 h, read-out: ED50

IC50 [1]: Not Active | IC50 [2]: Not Active
Structure (SMILES): CON1C(=O)c2ccccc2C2(CC(=O)NC2=O)C1=O (centres undefined)

IC50 [3]: 32 nM | half-life [5]: 30 min
Structure (SMILES): O=C1C[C@]2(C(=O)N1)C(=O)N(Cc1ccc(Br)cc1F)C(=O)c1ccc(F)cc12
ED50 (Rattus norvegicus [4]): 0.15 mg/kg

IC50 [3]: 37 nM
Structure (SMILES): COc1ccc2c(c1)C(=O)N(Cc1ccc(Br)cc1F)C(=O)C21CC(=O)NC1=O (centres undefined)
inhibition in vivo at 25.6 mg/kg/day (Rattus norvegicus [6]): 88%

IC50 [9]: 27.2 nM
Structure (SMILES): COc1ccc2c(C(=S)N(C)CC(=O)O)cccc2c1C(F)(F)F [TOLRESTAT]
ED50 (Rattus norvegicus [7]): 6.4 mg/kg/day | ED50 (Rattus norvegicus [8]; [41]): 3.8 mg/kg/day | ED50 (Rattus norvegicus [10]): 128 mg/kg/day | ED50 (Rattus norvegicus [11]): 4.5 mg/kg/day | ED50 (Rattus norvegicus [12]): 28 mg/kg/day | ED50 (Rattus norvegicus [13]): 1.9 mg/kg/day

IC50 [3]: 9 nM | half-life [5]: 30 min
Structure (SMILES): O=C1C[C@@]2(C(=O)N1)C(=O)N(Cc1ccc(Br)cc1F)C(=O)c1ccc(F)cc12
ED50 (Rattus norvegicus [4]): 0.09 mg/kg

inhibition [15]: 64% | inhibition [17]: 46%
Structure (SMILES): CN1C(=O)c2ccc(C(F)(F)F)cc2C2(CC(=O)NC2=O)C1=O (centres undefined)
inhibition in vivo at 0.9 mg/kg/day (Rattus norvegicus [14]): 20% | inhibition in vivo at 0.9 mg/kg/day (Rattus norvegicus [16]): 38%

inhibition [15]: 72% | inhibition [17]: 43% | logD [21]: 0.58
Structure (SMILES): CN1C(=O)c2ccc(Cl)cc2C2(CC(=O)NC2=O)C1=O (centres undefined)
inhibition in vivo at 1.1 mg/kg/day (Rattus norvegicus [18]): 33% | inhibition in vivo at 0.5 mg/kg/day (Rattus norvegicus [19]): 54% | inhibition in vivo at 3 mg/kg/day (Rattus norvegicus [20]): 59% | inhibition in vivo at 1.1 mg/kg/day (Rattus norvegicus [22]): 75%

logD [21]: 2.74
Structure (SMILES): O=C1CC2(C(=O)N1)C(=O)N(Cc1ccc(Br)cc1F)C(=O)c1ccccc12 (centres undefined)
inhibition in vivo at 0.8 mg/kg/day (Rattus norvegicus [23]): 88% | inhibition (Rattus norvegicus [24]): inactive | ED50 (Rattus norvegicus [25]): ~10 mg/kg/day | ED50 (Rattus norvegicus [26]): 0.3 mg/kg/day | inhibition in vivo at 0.5 mg/kg/day (Rattus norvegicus [19]): 82% | ED50 (Rattus norvegicus [27]): 0.07 mg/kg/day

IC50 [3]: 14 nM | IC50 [9]: 26.9 nM | logD [21]: 2.81
Structure (SMILES): O=C1CC2(C(=O)N1)C(=O)N(Cc1ccc(Br)cc1F)C(=O)c1ccc(F)cc12 (centres undefined)
inhibition in vivo at 4 mg/kg/day (Rattus norvegicus [28]): 95% | inhibition (Rattus norvegicus [29]): inactive | ED50 (Rattus norvegicus [7]): 0.3 mg/kg/day | ED50 (Rattus norvegicus [8]): 0.1 mg/kg/day | ED50 (Rattus norvegicus [8]; [41]): 0.09 mg/kg/day | ED50 (Rattus norvegicus [10]): 19 mg/kg/day | inhibition in vivo at 0.5 mg/kg/day (Rattus norvegicus [19]): 83% | ED50 (Rattus norvegicus [13]): 0.25 mg/kg/day

IC50 [3]: 33 nM | logD [21]: 3.51
Structure (SMILES): O=C1CC2(C(=O)N1)C(=O)N(Cc1ccc(Br)cc1F)C(=O)c1cc(Cl)ccc12 (centres undefined)
inhibition (Rattus norvegicus [30]): inactive | inhibition in vivo at 0.6 mg/kg/day (Rattus norvegicus [31]): 63%

inhibition [15]: 63% | inhibition [17]: 38% | logD [21]: 0.24
Structure (SMILES): CN1C(=O)c2ccccc2C2(CC(=O)NC2=O)C1=O (centres undefined)
inhibition in vivo at 1 mg/kg/day (Rattus norvegicus [32]): 37% | inhibition in vivo at 3 mg/kg/day (Rattus norvegicus [33]): 66% | inhibition in vivo at 1 mg/kg/day (Rattus norvegicus [34]): 15% | inhibition in vivo at 3 mg/kg/day (Rattus norvegicus [20]): 43%

IC50 [3]: 22 nM | logD [21]: 3.09
Structure (SMILES): O=C1CC2(C(=O)N1)C(=O)N(Cc1ccc(Cl)c(Cl)c1)C(=O)c1ccccc12 (centres undefined)
inhibition (Rattus norvegicus [35]): inactive | inhibition in vivo at 3 mg/kg/day (Rattus norvegicus [36]): 76% | inhibition in vivo at 1.1 mg/kg/day (Rattus norvegicus [37]): 64% | inhibition (Rattus norvegicus [38]): inactive | inhibition in vivo at 1 mg/kg/day (Rattus norvegicus [39]): 64%

IC50 [3]: 22 nM | logD [21]: 3.17
Structure (SMILES): O=C1CC2(C(=O)N1)C(=O)N(Cc1nc3cc(C(F)(F)F)ccc3s1)C(=O)c1ccccc12 (centres undefined)
inhibition in vivo at 1.1 mg/kg/day (Rattus norvegicus [18]): 22% | inhibition in vivo at 0.5 mg/kg/day (Rattus norvegicus [19]): 49% | inhibition in vivo at 1.1 mg/kg/day (Rattus norvegicus [40]): 100%

— ChEMBL document CHEMBL1127561, “Novel spirosuccinimide aldose reductase inhibitors derived from isoquinoline-1,3-diones: 2-[(4-bromo-2-fluorophenyl)methyl]-6- fluorospiro[isoquinoline-4(1H),3'-pyrrolidine]-1,2',3,5'(2H)-tetrone and congeners. 1” (J Med Chem, 1994)
